Measured values as given in ChEMBL document CHEMBL1165950, “Design and synthesis of new potent anticancer pyrazoles with high FLT3 kinase inhibitory selectivity” (Bioorg Med Chem, 2010).

Legend:
Type in all cases: functional
SNB-19 = test: Cytotoxicity against human SNB19 cells assessed as cell growth at 1 uM after 48 hrs by sulforhodamine B assay; conditions: SNB-19, 48 h, read-out: Activity
PC-3 = test: Cytotoxicity against human PC3 cells assessed as cell growth at 10 uM; conditions: read-out: Activity
Summary of the method: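 NCI-60 screen: cells grown in RPMI 1640 with 5% FBS and 2 mM L-glutamine, plated at 5000–40,000 cells/well according to doubling time, and preincubated 24 h at 37 °C, 5% CO2. The single 10 µM dose (DMSO stock) was added, then incubated 48 h. Cells were TCA-fixed and stained with 0.4% SRB, read at 515 nm, and growth % calculated against time-zero and control plates.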

OVCAR-5 = test: Cytotoxicity against human OVCAR5 cells assessed as cell growth at 10 uM after 48 hrs by sulforhodamine B assay; conditions: OVCAR-5, 48 h, read-out: Activity
OVCAR-4 = test: Cytotoxicity against human OVCAR4 cells assessed as cell growth at 10 uM after 48 hrs by sulforhodamine B assay; conditions: OVCAR-4, 48 h, read-out: Activity
SK-OV-3 [1] = test: Cytotoxicity against human SKOV3 cells assessed as cell growth at 1 uM after 48 hrs by sulforhodamine B assay; conditions: SK-OV-3, 48 h, read-out: Activity
SK-OV-3 [2] = test: Cytotoxicity against human SKOV3 cells assessed as cell growth at 0.01 uM after 48 hrs by sulforhodamine B assay; conditions: SK-OV-3, 48 h, read-out: Activity
HL-60(TB) = test: Growth inhibition of human HL-60(TB) cells after 48 hrs by sulforhodamine B assay; conditions: HL-60, 48 h
Summary of the method: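 NCI 60-cell SRB screen. Cells in RPMI 1640 with 5% FBS and 2 mM L-glutamine are preincubated 24 h, then exposed to five concentrations (10-fold or 1/2-log dilutions from DMSO stock) for 48 h at 37 °C. Suspension cells are fixed with 80% TCA (final 16%), and A515 is read. IC50 is taken as the concentration where [(Ti−Tz)/(C−Tz)]×100 = 50, i.e. 50% reduction in net protein increase.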

UACC-62 [3] = test: Cytotoxicity against human UACC62 cells assessed as cell growth at 0.01 uM after 48 hrs by sulforhodamine B assay; conditions: UACC-62, 48 h, read-out: Activity
HOP-92 = test: Cytotoxicity against human HOP92 cells assessed as cell growth at 0.001 uM after 48 hrs by sulforhodamine B assay; conditions: HOP-92, 48 h, read-out: Activity
CCRF-CEM = test: Growth inhibition of human CCRF-CEM cells after 48 hrs by sulforhodamine B assay
Summary of the method: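 NCI five-dose SRB assay in RPMI 1640 with 5% FBS and 2 mM L-glutamine. Cells were preincubated 24 h, then exposed 48 h at 37 °C to five concentrations (10-fold or half-log serial dilutions from DMSO stocks). TCA fixation, SRB staining, and absorbance at 515 nm followed. IC50 was taken where [(Ti−Tz)/(C−Tz)]×100 = 50, with Tz as time-zero cell density.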

NCI-H522 = test: Cytotoxicity against human NCI-H522 cells assessed as cell growth at 0.01 uM after 48 hrs by sulforhodamine B assay; conditions: NCI-H522, 48 h, read-out: Activity
SN12C = test: Cytotoxicity against human SN12C cells assessed as cell growth at 0.01 uM after 48 hrs by sulforhodamine B assay; conditions: read-out: Activity
HCT-15 = test: Cytotoxicity against human HCT15 cells assessed as cell growth at 0.01 uM after 48 hrs by sulforhodamine B assay; conditions: HCT-15, 48 h, read-out: Activity
U-251 = test: Growth inhibition of human U251 cells after 48 hrs by sulforhodamine B assay; conditions: U-251, 48 h; for CC50: read-out: LC50 (the source's name)
Summary of the method: (§1)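 NCI 60-cell screen, five-dose mode. Cells grown in RPMI 1640 with 5% FBS and 2 mM L-glutamine and plated at 5000-40,000 cells/well according to doubling time. After 24 h preincubation, a Tz plate was TCA-fixed. Five concentrations (10-fold or 1/2 log dilutions) were applied for 48 h at 37 °C. SRB staining read at 515 nm. IC50 taken from [(Ti-Tz)/(C-Tz)]×100 = 50.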

UACC-62 [4] = test: Cytotoxicity against human UACC62 cells assessed as cell growth at 10 uM after 48 hrs by sulforhodamine B assay; conditions: UACC-62, 48 h, read-out: Activity
DU-145 [5] = test: Cytotoxicity against human DU145 cells assessed as cell growth at 1 uM after 48 hrs by sulforhodamine B assay; conditions: DU-145, 48 h, read-out: Activity
T47D = test: Cytotoxicity against human T47D cells assessed as cell growth at 0.001 uM after 48 hrs by sulforhodamine B assay; conditions: read-out: Activity
[6] = Cytotoxicity against human RPMI8266 cells assessed as cell growth at 1 uM after 48 hrs by sulforhodamine B assay; conditions: read-out: Activity
Malme-3M [7] = test: Cytotoxicity against human MALME-3M cells assessed as cell growth at 1 uM after 48 hrs by sulforhodamine B assay; conditions: read-out: Activity
DU-145 [8] = test: Cytotoxicity against human DU145 cells assessed as cell growth at 100 nM after 48 hrs by sulforhodamine B assay; conditions: DU-145, 48 h, read-out: Activity
BT-549 = test: Cytotoxicity against human BT549 cells assessed as cell growth at 0.001 uM after 48 hrs by sulforhodamine B assay; conditions: BT-549, 48 h, read-out: Activity
Summary of the method: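 NCI-60 five-dose screen. Cells were grown in RPMI 1640 with 5% FBS and 2 mM L-glutamine, plated at 5000–40,000 cells/well and preincubated for 24 h. Time-zero plates were TCA-fixed. DMSO-solubilized drug was added at five concentrations (10-fold or ½-log serial dilutions) for 48 h at 37 °C, 5% CO2. Cells were TCA-fixed, stained with 0.4% SRB and read at 515 nm. Percent growth used time-zero, control and test absorbances.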

M14 = test: Cytotoxicity against human M14 cells assessed as cell growth at 0.01 uM after 48 hrs by sulforhodamine B assay; conditions: M14, 48 h, read-out: Activity
OVCAR-8 = test: Cytotoxicity against human OVCAR8 cells assessed as cell growth at 0.001 uM after 48 hrs by sulforhodamine B assay; conditions: OVCAR-8, 48 h, read-out: Activity
Malme-3M [9] = test: Growth inhibition of human MALME-3M cells after 48 hrs by sulforhodamine B assay; conditions: for CC50: read-out: LC50 (the source's name); summary of the method: as §1
SNB-75 = test: Cytotoxicity against human SNB75 cells assessed as cell growth at 0.001 uM after 48 hrs by sulforhodamine B assay; conditions: SNB-75, 48 h, read-out: Activity
MDA-MB-231 = test: Cytotoxicity against human MDA-MB-231 cells assessed as cell growth at 0.01 uM after 48 hrs by sulforhodamine B assay; conditions: MDA-MB-231, 48 h, read-out: Activity
SF-268 = test: Cytotoxicity against human SF268 cells assessed as cell growth at 10 uM after 48 hrs by sulforhodamine B assay; conditions: SF-268, 48 h, read-out: Activity

Row | Structure (SMILES) | growth at 1 µM (SNB-19) [%] | growth at 10 µM (PC-3) [%] | growth at 10 µM (OVCAR-5) [%] | growth at 10 µM (OVCAR-4) [%] | growth at 1 µM (SK-OV-3 [1]) [%] | growth at 0.01 µM (SK-OV-3 [2]) [%] | GI50 (HL-60(TB)) [µM] | LC50 (HL-60(TB)) [µM] | TGI (HL-60(TB)) [µM] | growth at 0.01 µM (UACC-62 [3]) [%] | growth at 0.001 µM (HOP-92) [%] | GI50 (CCRF-CEM) [µM] | LC50 (CCRF-CEM) [µM] | TGI (CCRF-CEM) [µM] | growth at 0.01 µM (NCI-H522) [%] | growth at 0.01 µM (SN12C) [%] | growth at 0.01 µM (HCT-15) [%] | GI50 (U-251) [µM] | TGI (U-251) [µM] | CC50 (U-251) [µM] | other results
1 | COc1cc(C)cc(-c2nn(CC#N)cc2-c2ccc(-c3cccc(C(C)=O)c3)nc2)c1 | 39 | 31.5 | -18 | 10 | -4 | 101 | 1.78 | > 100 | 15.1 | 90 | 84 | 2.61 | > 100 | > 100 | 82 | 88 | 100 | 3.17 | 13.5 | > 100 | growth at 10 µM (UACC-62 [4]): 25%; growth at 1 µM (DU-145 [5]): -38%; growth at 0.001 µM (T47D): 88%; growth at 1 µM [6]: 8%; growth at 1 µM (Malme-3M [7]): 38%; growth at 0.1 µM (DU-145 [8]): 87%; growth at 0.001 µM (BT-549): 99%; growth at 0.01 µM (M14): 93%; growth at 0.001 µM (OVCAR-8): 91%; GI50 (Malme-3M [9]): 3.76 µM; TGI (Malme-3M [9]): 96.4 µM; CC50 (Malme-3M [9]): > 100 µM; growth at 0.001 µM (SNB-75): 82%; growth at 0.01 µM (MDA-MB-231): 96%; growth at 10 µM (SF-268): -2%
2 | Cc1cc(O)cc(-c2nn(CC#N)cc2-c2ccnc(-c3ccc(Oc4ccccc4)cc3)c2)c1 | 55 | 66.4 | -89 | -83 | 63 | 98 | 2.25 | > 100 | 5.94 | 84 | 74 | 2.85 | > 100 | > 100 | 72 | 88 | 96 | 1.61 | 2.99 | 5.56 | growth at 10 µM (UACC-62 [4]): -95%; growth at 1 µM (DU-145 [5]): -14%; growth at 0.001 µM (T47D): 95%; growth at 1 µM [6]: -20%; growth at 1 µM (Malme-3M [7]): -75%; growth at 0.1 µM (DU-145 [8]): 86%; growth at 0.001 µM (BT-549): 96%; growth at 0.01 µM (M14): 96%; growth at 0.001 µM (OVCAR-8): 96%; GI50 (Malme-3M [9]): 1.81 µM; TGI (Malme-3M [9]): 3.58 µM; CC50 (Malme-3M [9]): 7.12 µM; growth at 0.001 µM (SNB-75): 86%; growth at 0.01 µM (MDA-MB-231): 84%; growth at 10 µM (SF-268): -95%
